These results are taken from PMC5361409 (Bioorganic & medicinal chemistry letters, 2016).

The term CLint scaled denotes the capacity of the preparation to metabolise the compound, expressed as a volume cleared per time. For orientation: inhibition means how much of the control response was suppressed. As a reminder, the IC50 is the concentration that inhibits the measured activity by half. Higher therefore signals weaker potency. The term Ki denotes the equilibrium dissociation constant of an inhibitor or competing ligand from its target. Low readings indicate higher affinity, high ones lower affinity.

Data set [1] can be described thus: Intrinsic clearance in human liver microsomes. The data set is classed as in vitro ADME. Particulars: for CLint scaled: human, liver microsomes; for predicted clearance: predicted from CLINT in liver microsomes (rat and human), in words.
A short description of data set [2]: Intrinsic clearance in rat liver microsomes. The data set is classed as in vitro ADME. For orientation: Microsomes from liver hold many membrane-bound enzymes, among them those of drug oxidation.
The next data set deals with D1 (Homo sapiens, UniProt P21728). Description: Dopamine receptor selectivity, radioligand binding at EuroFins: D1. The following applies: read-out: % inhibition at 10 µM D1 (%). An outline of the steps:
(§1)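 Contract radioligand binding screen against the indicated human dopamine receptor subtype. Each test compound was run in duplicate, and the read-out is percent inhibition of specific radioligand binding.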

The next data set addresses D3 (Homo sapiens, UniProt P35462). Put plainly: Dopamine receptor selectivity, radioligand binding at EuroFins: D3. The following applies: read-out: % inhibition at 10 µM D3 (%). The method, boiled down: as §1
The next data set has as its target D5 (Homo sapiens, UniProt P21918). Description: Dopamine receptor selectivity, radioligand binding at EuroFins: D5. Particulars: read-out: % inhibition at 10 µM D5 (%). An outline of the steps: as §1
In data set [3] the test system is other dopamine receptors (D1, D2L, D2S, D3, and D5). Put plainly: Selectivity against the other dopamine receptors. The format is binding. Particulars: for selectivity against all of the dopamine receptors tested: in words.
A short description of data set [4]: Metabolic soft-spot experiment in human liver microsomes. The data set is classed as in vitro ADME.
Data set [5] in a line: Metabolic soft-spot experiment in rat liver microsomes. The format is in vitro ADME.
In data set [6] the target is T1, dopamine D4 receptor (D4R) (Homo sapiens, UniProt P21917).
T1 sequence (P21917 1-419): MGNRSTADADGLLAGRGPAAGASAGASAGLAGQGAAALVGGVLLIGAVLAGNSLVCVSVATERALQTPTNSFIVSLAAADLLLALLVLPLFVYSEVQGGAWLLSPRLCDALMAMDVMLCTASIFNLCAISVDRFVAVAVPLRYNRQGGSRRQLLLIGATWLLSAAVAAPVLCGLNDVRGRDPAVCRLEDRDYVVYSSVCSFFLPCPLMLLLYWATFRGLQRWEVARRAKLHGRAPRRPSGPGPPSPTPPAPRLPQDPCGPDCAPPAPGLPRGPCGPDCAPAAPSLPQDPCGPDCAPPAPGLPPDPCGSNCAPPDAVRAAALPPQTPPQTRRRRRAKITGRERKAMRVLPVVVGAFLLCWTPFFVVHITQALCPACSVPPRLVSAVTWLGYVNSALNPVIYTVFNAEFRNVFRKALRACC
Description: D4 radioligand binding assay using Spiperone at EuroFins. Particulars: run in duplicate.

[7] abbreviates: in the presence of NADPH, in words.

Entries after “also recorded” stand apart in the source; their conditions may differ.

Sequence of D3 (P35462 whole entry): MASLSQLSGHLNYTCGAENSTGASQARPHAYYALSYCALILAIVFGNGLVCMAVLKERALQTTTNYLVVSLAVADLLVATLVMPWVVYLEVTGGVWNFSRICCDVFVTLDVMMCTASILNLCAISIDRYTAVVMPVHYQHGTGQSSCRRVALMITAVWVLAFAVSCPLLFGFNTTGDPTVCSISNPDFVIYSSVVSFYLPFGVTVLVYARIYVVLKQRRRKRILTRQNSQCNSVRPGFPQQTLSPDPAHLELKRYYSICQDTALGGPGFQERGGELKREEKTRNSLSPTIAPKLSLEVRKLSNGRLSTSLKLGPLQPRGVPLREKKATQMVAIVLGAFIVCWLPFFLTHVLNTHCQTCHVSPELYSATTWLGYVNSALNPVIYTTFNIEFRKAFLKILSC
Sequence of D5 (P21918 whole entry): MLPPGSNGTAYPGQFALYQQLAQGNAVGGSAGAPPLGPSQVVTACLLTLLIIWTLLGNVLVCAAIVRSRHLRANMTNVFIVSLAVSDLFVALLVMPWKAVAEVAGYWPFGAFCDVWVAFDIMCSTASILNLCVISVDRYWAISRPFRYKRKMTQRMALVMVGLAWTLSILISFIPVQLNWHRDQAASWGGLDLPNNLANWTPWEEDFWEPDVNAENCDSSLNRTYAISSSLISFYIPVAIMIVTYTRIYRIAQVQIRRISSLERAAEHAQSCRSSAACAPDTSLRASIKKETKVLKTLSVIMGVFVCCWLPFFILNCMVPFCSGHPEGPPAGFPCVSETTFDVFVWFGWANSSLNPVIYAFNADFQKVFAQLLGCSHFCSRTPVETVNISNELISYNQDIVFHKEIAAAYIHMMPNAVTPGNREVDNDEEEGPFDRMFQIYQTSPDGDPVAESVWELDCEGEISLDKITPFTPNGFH
Sequence of D1 (P21728 whole entry): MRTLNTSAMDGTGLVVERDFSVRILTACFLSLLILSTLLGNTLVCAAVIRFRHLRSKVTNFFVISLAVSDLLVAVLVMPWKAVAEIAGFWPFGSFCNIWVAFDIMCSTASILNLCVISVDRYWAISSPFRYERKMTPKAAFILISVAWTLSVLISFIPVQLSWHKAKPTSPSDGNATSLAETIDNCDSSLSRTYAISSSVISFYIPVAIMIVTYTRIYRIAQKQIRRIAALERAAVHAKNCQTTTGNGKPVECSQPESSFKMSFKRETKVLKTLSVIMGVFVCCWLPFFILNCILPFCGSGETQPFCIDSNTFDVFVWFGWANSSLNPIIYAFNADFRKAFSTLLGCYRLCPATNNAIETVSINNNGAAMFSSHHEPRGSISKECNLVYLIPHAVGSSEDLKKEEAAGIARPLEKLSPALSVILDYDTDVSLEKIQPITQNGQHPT

On to `Clc1ccc(CN2CCO[C@H](COc3ccccc3)C2)cc1` [Compound 4a], for which the values for the CLint scaled in [1] and in data set [2] were 147 mL/min/kg and 4520 mL/min/kg, respectively.
As to `Clc1ccc2c(CN3CCO[C@H](COc4ccccc4)C3)c[nH]c2c1` [Compound 4aa], the CLint scaled amounted to 46.7 mL/min/kg in data set [1] and 614 mL/min/kg in data set [2].
`Cc1ccc(CN2CCO[C@H](COc3ccccc3)C2)cc1C` [Compound 4b]: the inhibition at 10 µM on D1, on D3 and on D5 was below 50% each time.
For the molecule `COc1ccc2c(CN3CCO[C@H](COc4ccccc4)C3)c[nH]c2c1` [Compound 4dd], the results for the CLint scaled in data set [1] and in data set [2] were 31.6 mL/min/kg and 184 mL/min/kg, respectively.
Regarding `Fc1ccc2c(CN3CCO[C@H](COc4ccccc4)C3)c[nH]c2c1` [Compound 4ee], the CLint scaled in data set [1] was found to be 71.1 mL/min/kg; in [2], 1690 mL/min/kg.
Take `Fc1cc(CN2CCO[C@H](COc3ccccc3)C2)ccc1Cl` [Compound 4g]: in data set [1], the CLint scaled came to 65.3 mL/min/kg and the predicted clearance result is given as “moderate”. In data set [2], the intrinsic clearance (CLint scaled) came to 251 mL/min/kg.
Consider `Clc1ccc(CN2CCO[C@H](COc3ccccc3)C2)cc1Cl` [Compound 4i], for which the CLint scaled is 50.5 mL/min/kg in [1] and 621 mL/min/kg in data set [2].
`Fc1cc(CN2CCO[C@H](COc3ccccc3)C2)ccc1C(F)(F)F` [Compound 4j]: the CLint scaled in [1] came out at 50.5 mL/min/kg; in data set [2], 247 mL/min/kg.
As for `COc1ccc(CN2CCO[C@H](COc3ccccc3)C2)cc1F` [Compound 4l], the CLint scaled was found to be 71.9 mL/min/kg in [1] and 2130 mL/min/kg in [2].
Consider `COc1ccc(CN2CCO[C@H](COc3ccccc3)C2)cc1Cl` [Compound 4n], for which the inhibition at 10 µM on D1, on D3 and on D5 was below 50% in each case. In addition, the CLint scaled in [1] came to 78.7 mL/min/kg; in [2], 1600 mL/min/kg.
Consider `COc1cc(CN2CCO[C@H](COc3ccccc3)C2)ccc1Cl` [Compound 4p], for which the CLint scaled in data set [1] was determined as 79.7 mL/min/kg; in data set [2], 1500 mL/min/kg.
`c1ccc(OC[C@@H]2CN(Cc3cn4ccccc4n3)CCO2)cc1` [Compound 4t]: in data set [1], the CLint scaled was found to be 17.3 mL/min/kg and the predicted clearance entry is “moderate”. The same molecule came in with a CLint scaled in [2] of 154 mL/min/kg.
`c1ccc(OC[C@@H]2CN(Cc3ncn4ccccc34)CCO2)cc1` [Compound 4u]: the inhibition at 10 µM on D1, on D3 and on D5 was below 50% in each case.
As for `c1ccc(OC[C@@H]2CN(Cc3n[nH]c4ccccc34)CCO2)cc1` [Compound 4v], the inhibition at 10 µM at D1, at D3 and on D5 was below 50% each time.
For the molecule `Cn1ncc2cc(CN3CCO[C@H](COc4ccccc4)C3)ccc21` [Compound 4y], the intrinsic metabolic clearance (CLint scaled) in data set [1] turned out to be 60.5 mL/min/kg; in [2], 433 mL/min/kg.
On the same counts, the results for `c1ccc(OC[C@@H]2CN(Cc3ccc4[nH]ccc4c3)CCO2)cc1` [Compound 4z] are 135 mL/min/kg and 3140 mL/min/kg.
Turning to `Clc1ccc(CN2CCO[C@H](CSc3ccccc3)C2)cc1` [Compound 5aa], the inhibition at 10 µM at D1, at D3 and on D5 was below 50% in each case. In addition, the intrinsic clearance (CLint scaled) in data set [1] turned out to be 122 mL/min/kg; in [2], 3220 mL/min/kg. In data set [3], the “selectivity for D4 over the other dopamine receptors” value (from here on “selectivity for D4”) was above 1000 fold. Moreover, the “selectivity against all of the dopamine receptors tested” value (shortened to “selectivity against all”) in data set [3] is listed as “completely selective”.
Regarding `Cc1ccc(CN2CCO[C@H](CSc3ccccc3)C2)cc1C` [Compound 5bb], the inhibition at 10 µM on D1, on D3 and at D5 was below 50% each time. For the same molecule, the results for the CLint scaled in data set [1] and in data set [2] were 366 mL/min/kg and 6440 mL/min/kg, respectively. Further, the “selectivity for D4” value in data set [3] is above 1000 fold. For the same molecule, the “selectivity against all” value in data set [3] is given as “completely selective”.
Consider `COc1ccc(CN2CCO[C@H](COc3cccc(F)c3)C2)cc1Cl` [Compound 5m], for which the inhibition at 10 µM on D1, on D3 and at D5 was below 50% each time. Also, the CLint scaled turned out to be 93 mL/min/kg in data set [1] and 1500 mL/min/kg in data set [2].
Turning to `COc1cc(CN2CCO[C@H](COc3cccc(F)c3)C2)ccc1Cl` [Compound 5n], the inhibition at 10 µM on D1, on D3 and on D5 was below 50% in each case. In addition, the CLint scaled in data set [1] is 68.9 mL/min/kg; in data set [2], 1770 mL/min/kg.
`Fc1ccc2c(CN3CCO[C@H](COc4cccc(F)n4)C3)c[nH]c2c1` [Compound 5u]: the inhibition at 10 µM at D1, on D3 and at D5 was below 50% throughout. In addition, the CLint scaled in data set [1] was 101 mL/min/kg; in data set [2], 4010 mL/min/kg. Besides, the “selectivity against all” value in [3] is recorded as “fully selective”.
For the molecule `Fc1ccc2c(CN3CCO[C@H](COc4cccc(Cl)n4)C3)c[nH]c2c1` [Compound 5y, (S)-2-(((6-chloropyridin-2-yl)oxy)methyl)-4-((6-fluoro-1H-indol-3-yl)methyl)morpholine], the inhibition at 10 µM on D1, on D3 and on D5 was below 50% throughout. For the same molecule, the intrinsic metabolic clearance (CLint scaled) in data set [1] was 230 mL/min/kg; in data set [2], 4200 mL/min/kg. Further, the “selectivity for D4” value in data set [3] was above 1000 fold. The “selectivity against all” value in data set [3] is listed as “fully selective; also recorded: completely selective”. The “major metabolite in human microsomes” value in [4] (Compound A = N-dealkylation) is “Compound A”. Besides, in data set [4] (setting [7]), the “extent of metabolism in human liver microsomes” value is recorded as “highly metabolized”. Also, the “major metabolite in rat microsomes” value in data set [5] (Compound B = N-dealkylation + oxidation) was “Compound B”. Besides, the “extent of metabolism in rat liver microsomes” value in [5] (setting [7]) is on record as “highly metabolized”.
With `Clc1ccc(CN2CCO[C@H](COc3cccc(Cl)n3)C2)cc1` [Compound 5z], the intrinsic clearance (CLint scaled) in [1] is 98.2 mL/min/kg; in data set [2], 5310 mL/min/kg.
In data set [6], `Clc1ccc(CN2CCO[C@H](CCc3ccccc3)C2)cc1` [ML398] gave an IC50 of 130 nM and a Ki of 36 nM.
